Columns and labels:
[1] = test system: SW480; assay: Percent inhibition of SW480 cell growth in sub G0 phase at 92 nm concentration in FACS cell cycle after 24 hr of treatment; assay type: functional, Homo sapiens
In short: (§1)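 SW480 cells were exposed to compound for 4, 16 or 24 h. Cells were fixed in 70% ethanol, pelleted for 1 min at 3000g at 25 °C and washed once in PBS. They were then treated with ribonuclease for 15 min at 37 °C and stained with propidium iodide for 30 min at room temperature. Flow cytometry gave the % of cells in G0-G1, S, G2-M and subG0, and the G2/G1 ratio.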

[2] = test system: SW480; assay: Percent inhibition of SW480 cell growth in S phase at 270 nm concentration in FACS cell cycle after 4 hr of treatment; assay type: functional, Homo sapiens; in short: as §1
[3] = test system: SW480; assay: Percent inhibition of SW480 cell growth in G0-G1 phase at 270 nm concentration in FACS cell cycle after 16 hr of treatment; assay type: functional, Homo sapiens; in short: as §1
[4] = Inhibition ratio of G2 and G1 phase cellular fractions of SW480 cells treated with compound at 92 nM concentration at 24 h; assay type: functional; in short: as §1
[5] = Inhibition ratio of G2 and G1 phase cellular fractions of SW480 cells treated with compound at 92 nM concentration at 4 h; assay type: functional; in short: as §1
[6] = test system: SW480; assay: In vitro inhibition of SW480 (human colon cancer) cell proliferation.; assay type: functional, cell-based
In short: (§2)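 MTT-based proliferation assay run on tumour cells. IC50 values were taken from a single experiment.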

[7] = test system: SW480; assay: Percent inhibition of SW480 cell growth in S phase at 270 nm concentration in FACS cell cycle after 24 hr of treatment; assay type: functional, Homo sapiens; in short: as §1
[8] = test system: SW480; assay: Percent inhibition of SW480 cell growth in G0-G1 phase at 0 nm concentration in FACS cell cycle after 16 hr of treatment; assay type: functional, Homo sapiens; in short: as §1
[9] = test system: SW480; assay: Percent inhibition of SW480 cell growth in G0-G1 phase at 0 nm concentration in FACS cell cycle after 4 hr of treatment; assay type: functional, Homo sapiens; in short: as §1
[10] = test system: SW480; assay: Percent inhibition of SW480 cell growth in G0-G1 phase at 92 nm concentration in FACS cell cycle after 16 hr of treatment; assay type: functional, Homo sapiens; in short: as §1
[11] = test system: MDA-MB-435; assay: In vitro inhibition of MDA MB 435 (human breast cancer) cell proliferation.; assay type: functional, cell-based; in short: as §2
[12] = test system: SW480; assay: Percent inhibition of SW480 cell growth in G2-M phase at 92 nm concentration in FACS cell cycle after 24 hr of treatment; assay type: functional, Homo sapiens; in short: as §1
[13] = Inhibition ratio of G2 and G1 phase cellular fractions of SW480 cells treated with compound at 270 nM concentration at 4 h; assay type: functional; in short: as §1
[14] = test system: SW480; assay: Percent inhibition of SW480 cell growth in S phase at 92 nm concentration in FACS cell cycle after 16 hr of treatment; assay type: functional, Homo sapiens; in short: as §1
[15] = test system: SW480; assay: Percent inhibition of SW480 cell growth in G2-M phase at 270 nm concentration in FACS cell cycle after 4 hr of treatment; assay type: functional, Homo sapiens; in short: as §1
[16] = test system: SW480; assay: Percent inhibition of SW480 cell growth in G2-M phase at 270 nm concentration in FACS cell cycle after 24 h of treatment; assay type: functional, Homo sapiens; in short: as §1
[17] = test system: SW480; assay: Percent inhibition of SW480 cell growth in G2-M phase at 0 nm concentration in FACS cell cycle after 24 hr of treatment; assay type: functional, Homo sapiens; in short: as §1
[18] = Inhibition ratio of G2 and G1 phase cellular fractions of SW480 cells treated with compound at 0 nM concentration at 4 h; assay type: functional; in short: as §1
[19] = test system: SW480; assay: Percent inhibition of SW480 cell growth in sub G0 phase at 0 nm concentration in FACS cell cycle after 4 hr of treatment; assay type: functional, Homo sapiens; in short: as §1
[20] = test system: SW480; assay: Percent inhibition of SW480 cell growth in sub G0 phase at 0 nm concentration in FACS cell cycle after 16 hr of treatment; assay type: functional, Homo sapiens; in short: as §1
[21] = test system: SW480; assay: Percent inhibition of SW480 cell growth in S phase at 0 nm concentration in FACS cell cycle after 4 h of treatment; assay type: functional, Homo sapiens; in short: as §1
[22] = test system: SW480; assay: Percent inhibition of SW480 cell growth in S phase at 92 nm concentration in FACS cell cycle after 4 hr of treatment; assay type: functional, Homo sapiens; in short: as §1
[23] = test system: SW480; assay: Percent inhibition of SW480 cell growth in G0-G1 phase at 270 nm concentration in FACS cell cycle after 4 hr of treatment; assay type: functional, Homo sapiens; in short: as §1
[24] = test system: SW480; assay: Percent inhibition of SW480 cell growth in sub G0 phase at 92 nm concentration in FACS cell cycle after 4 hr of treatment; assay type: functional, Homo sapiens; in short: as §1
[25] = test system: SW480; assay: Percent inhibition of SW480 cell growth in G0-G1 phase at 92 nm concentration in FACS cell cycle after 24 hr of treatment; assay type: functional, Homo sapiens; in short: as §1
[26] = test system: SW480; assay: Percent inhibition of SW480 cell growth in G0-G1 phase at 0 nm concentration in FACS cell cycle after 24 hr of treatment; assay type: functional, Homo sapiens; in short: as §1
[27] = test system: SW480; assay: Percent inhibition of SW480 cell growth in G0-G1 phase at 270 nm concentration in FACS cell cycle after 24 hr of treatment; assay type: functional, Homo sapiens; in short: as §1
[28] = Inhibition ratio of G2 and G1 phase cellular fractions of SW480 cells treated with compound at 92 nM concentration at 16 h; assay type: functional; in short: as §1
[29] = test system: SW480; assay: Percent inhibition of SW480 cell growth in G2-M phase at 0 nm concentration in FACS cell cycle after 4 hr of treatment; assay type: functional, Homo sapiens; in short: as §1
[30] = test system: SW480; assay: Percent inhibition of SW480 cell growth in G2-M phase at 92 nm concentration in FACS cell cycle after 16 hr of treatment; assay type: functional, Homo sapiens; in short: as §1
[31] = test system: SW480; assay: Percent inhibition of SW480 cell growth in sub G0 phase at 0 nm concentration in FACS cell cycle after 24 hr of treatment; assay type: functional, Homo sapiens; in short: as §1
[32] = test system: SW480; assay: Percent inhibition of SW480 cell growth in sub G0 phase at 270 nm concentration in FACS cell cycle after 16 hr of treatment; assay type: functional, Homo sapiens; in short: as §1
[33] = test system: SW480; assay: Percent inhibition of SW480 cell growth in sub G0 phase at 270 nm concentration in FACS cell cycle after 4 hr of treatment; assay type: functional, Homo sapiens; in short: as §1
[34] = target: Cyclin-dependent kinase 2/cyclin E (Homo sapiens, UniProt P24941); assay: In vitro inhibition of recombinant Cyclin Dependent Kinase-2/Cyclin E.; assay type: protein-complex assay
[35] = test system: SW480; assay: Percent inhibition of SW480 cell growth in G2-M phase at 0 nm concentration in FACS cell cycle after 16 hr of treatment; assay type: functional, Homo sapiens; in short: as §1
[36] = test system: SW480; assay: Percent inhibition of SW480 cell growth in sub G0 phase at 270 nm concentration in FACS cell cycle after 24 h of treatment; assay type: functional, Homo sapiens; in short: as §1
[37] = test system: SW480; assay: Percent inhibition of SW480 cell growth in G0-G1 phase at 92 nm concentration in FACS cell cycle after 4 hr of treatment; assay type: functional, Homo sapiens; in short: as §1
[38] = test system: SW480; assay: Percent inhibition of SW480 cell growth in S phase at 0 nm concentration in FACS cell cycle after 24 hr of treatment; assay type: functional, Homo sapiens; in short: as §1
[39] = Inhibition ratio of G2 and G1 phase cellular fractions of SW480 cells treated with compound at 270 nM concentration at 24 h; assay type: functional; in short: as §1
[40] = Inhibition ratio of G2 and G1 phase cellular fractions of SW480 cells treated with compound at 0 nM concentration at 24 h; assay type: functional; in short: as §1
[41] = test system: SW480; assay: Percent inhibition of SW480 cell growth in S phase at 270 nm concentration in FACS cell cycle after 16 hr of treatment; assay type: functional, Homo sapiens; in short: as §1
[42] = test system: SW480; assay: Percent inhibition of SW480 cell growth in G2-M phase at 92 nm concentration in FACS cell cycle after 4 hr of treatment; assay type: functional, Homo sapiens; in short: as §1
[43] = Inhibition ratio of G2 and G1 phase cellular fractions of SW480 cells treated with compound at 0 nM concentration at 16 h; assay type: functional; in short: as §1
[44] = test system: SW480; assay: Percent inhibition of SW480 cell growth in sub G0 phase at 92 nm concentration in FACS cell cycle after 16 h of treatment; assay type: functional, Homo sapiens; in short: as §1
[45] = test system: SW480; assay: Percent inhibition of SW480 cell growth in G2-M phase at 270 nm concentration in FACS cell cycle after 16 hr of treatment; assay type: functional, Homo sapiens; in short: as §1
[46] = test system: SW480; assay: Percent inhibition of SW480 cell growth in S phase at 0 nm concentration in FACS cell cycle after 16 hr of treatment; assay type: functional, Homo sapiens; in short: as §1
[47] = Inhibition ratio of G2 and G1 phase cellular fractions of SW480 cells treated with compound at 270 nM concentration at 16 h; assay type: functional; in short: as §1
[48] = test system: SW480; assay: Percent inhibition of SW480 cell growth in S phase at 92 nm concentration in FACS cell cycle after 24 hr of treatment; assay type: functional, Homo sapiens; in short: as §1

## COc1cc[nH]c1/C=C1\C(=O)Nc2ccc(F)c(C#CC3(O)CCNCC3)c21.Cl
[1]
  SubG0: 11.67%
[2]
  S: 34.26%
[3]
  G0/G1: 47.74%
[4]
  Ratio: 1.96%
[5]
  Ratio: 1.95%
[6]
  IC50: 0.092 µM
[7]
  S: 14.54%
[8]
  G0/G1: 46.55%
[9]
  G0/G1: 49.25%
[10]
  G0/G1: 55.84%
[11]
  IC50: 0.11 µM
[12]
  G2/M: 15.16%
[13]
  Ratio: 1.95%
[14]
  S: 28.43%
[15]
  G2/M: 21.8%
[16]
  G2/M: 35.45%
[17]
  G2/M: 14.89%
[18]
  Ratio: 1.94%
[19]
  SubG0: 13.29%
[20]
  SubG0: 11.29%
[21]
  S: 32.33%
[22]
  S: 29.14%
[23]
  G0/G1: 43.9%
[24]
  SubG0: 11.17%
[25]
  G0/G1: 54.68%
[26]
  G0/G1: 52.41%
[27]
  G0/G1: 50%
[28]
  Ratio: 1.96%
[29]
  G2/M: 18.42%
[30]
  G2/M: 15.72%
[31]
  SubG0: 11.85%
[32]
  SubG0: 43.52%
[33]
  SubG0: 14.47%
[34]
  IC50: 0.006 µM
[35]
  G2/M: 14.84%
[36]
  SubG0: 46.86%
[37]
  G0/G1: 52.49%
[38]
  S: 32.7%
[39]
  Ratio: 1.94%
[40]
  Ratio: 1.95%
[41]
  S: 13.82%
[42]
  G2/M: 18.36%
[43]
  Ratio: 1.95%
[44]
  SubG0: 13.52%
[45]
  G2/M: 38.44%
[46]
  S: 38.61%
[47]
  Ratio: 1.94%
[48]
  S: 30.15%

## COc1cc[nH]c1/C=C1\C(=O)Nc2ccc(F)c(C#C[C@@H](C)O)c21
[6]
  IC50: 0.13 µM
[11]
  IC50: 0.11 µM
[34]
  IC50: 0.021 µM

## COc1cc[nH]c1/C=C1/C(=O)Nc2ccc(F)cc21
[11]
  IC50: > 30 µM
[34]
  IC50: 0.847 µM

## COc1cc[nH]c1/C=C1\C(=O)Nc2ccc(F)c(C#CC3(O)CCOCC3)c21
[6]
  IC50: 0.29 µM
[11]
  IC50: 0.6 µM
[34]
  IC50: 0.004 µM

## COc1cc[nH]c1/C=C1\C(=O)Nc2ccc(F)c(C#C[C@H](CO)NCCO)c21
[6]
  IC50: 0.967 µM
[11]
  IC50: 1.27 µM
[34]
  IC50: 0.095 µM

## COc1cc[nH]c1/C=C1\C(=O)Nc2ccc(F)c(C#CC(O)CN)c21 (configuration not stated)
[6]
  IC50: 0.11 µM
[11]
  IC50: 0.13 µM
[34]
  IC50: 0.004 µM

Source: ChEMBL document CHEMBL1147441, “A new series of potent oxindole inhibitors of CDK2” (Bioorg Med Chem Lett, 2004)
